In ChEMBL document CHEMBL1157169, “A class of novel nitronyl nitroxide labeling basic and acidic amino acids: synthesis, application for preparing ESR optionally labeling peptides, and bioactivity investigations” (Bioorg Med Chem, 2008):
Where a SMILES comes first, the peptide text is derived from it. The star is where a group is joined. X2 = CC1(C)N(O)C(c2ccc(OCC(=O)*)cc2)=[N+]([O-])C1(C)C; X1 = CC1(C)N(O)C(c2ccc(OCCN*)cc2)=[N+]([O-])C1(C)C

Legend:
Aorta [1] = test: Nitric oxide radical scavenging activity in rat aortic strip assessed as inhibition of acetylcholine-induced vasorelaxation at 10 uM; assay type: functional, tissue-based
Aorta [2] = test: Nitric oxide radical scavenging activity in rat aortic strip assessed as inhibition of acetylcholine-induced vasorelaxation at 1 uM; assay type: functional, tissue-based
Aorta [3] = test: Nitric oxide radical scavenging activity in rat aortic strip assessed as inhibition of acetylcholine-induced vasorelaxation at 100 uM; assay type: functional, tissue-based
PC-12 [4] = test: Radical scavenging activity in rat PC12 cells assessed as inhibition of nitric oxide radical-induced cell damage by MTT assay; assay type: functional, cell-based
How it was run: (§1)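 PC12 cells grown in DMEM with 10% heat-inactivated horse serum, 5% FBS and 1.0 mM pyruvate at 37 °C, 5% CO2. Seeded at 20,000 cells/well on poly-L-lysine and attached 24 h. Pretreated 1 h with 12.5–200 µM compound. Damage induced by SNP 2 mM for 2 h (NO), H2O2 1 mM for 1 h, or H2O2 1 mM/Fe(II) 30 µM for 1 h (·OH). Media replaced, cells incubated 14 h, survival measured by MTT.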

PC-12 [5] = test: Radical scavenging activity in rat PC12 cells assessed as inhibition of hydrogen peroxide radical-induced cell damage by MTT assay; assay type: functional, cell-based; how it was run: as §1
PC-12 [6] = test: Radical scavenging activity in rat PC12 cells assessed as inhibition of hydroxyl radical-induced cell damage by MTT assay; assay type: functional, cell-based; how it was run: as §1
[7] = Aqueous stability assessed as decomposition time at pH 2.0; assay type: physicochemical; settings: buffer
How it was run: (§2)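 Each sample dissolved in aqueous solution at pH 2.0, 7.4 or 11.5 (final 10^-2 mM) and held at room temperature for up to 200 h. Decomposition followed by TLC (CHCl3/CH3OH, 20:1). Value is the time at which decomposition appeared.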

[8] = Aqueous stability assessed as decomposition time at pH 7.4; assay type: physicochemical; settings: buffer; how it was run: as §2
[9] = Aqueous stability assessed as decomposition time at pH 11.5; assay type: physicochemical; settings: buffer; how it was run: as §2
Blood [10] = test: Inhibition of 10 uM adenosine diphosphate-induced platelet aggregation in rabbit blood; assay type: functional, Oryctolagus cuniculus
How it was run: (§3)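 Platelet-rich plasma made by centrifuging normal rabbit blood anticoagulated with sodium citrate (3.8% final). Platelets adjusted to 2×10^5/µl with autologous plasma. Aggregation induced by PAF or ADP (final 10^-5–10^-7 M) and read by turbidimetry in an aggregometer. Maximal aggregation rate (Am%) taken as peak height of the curve.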

Blood [11] = test: Inhibition of 1 uM adenosine diphosphate-induced platelet aggregation in rabbit blood; assay type: functional, Oryctolagus cuniculus; how it was run: as §3
Blood [12] = test: Inhibition of 0.1 uM adenosine diphosphate-induced platelet aggregation in rabbit blood; assay type: functional, Oryctolagus cuniculus; how it was run: as §3
Blood [13] = test: Inhibition of 10 uM platelet activating factor-induced platelet aggregation in rabbit blood; assay type: functional, Oryctolagus cuniculus; how it was run: as §3
Blood [14] = test: Inhibition of 1 uM platelet activating factor-induced platelet aggregation in rabbit blood; assay type: functional, Oryctolagus cuniculus; how it was run: as §3
Blood [15] = test: Inhibition of 0.1 uM platelet activating factor-induced platelet aggregation in rabbit blood; assay type: functional, Oryctolagus cuniculus; how it was run: as §3
Rattus norvegicus [16] = test: Antithrombotic activity in Wistar rat assessed as wet thrombus weight at 5 umol/kg; assay type: functional
How it was run: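 Male Wistar rats (250–300 g) anesthetized with pentobarbital sodium (80.0 mg/kg, ip). The right carotid artery and left jugular vein were cannulated via a polyethylene tube containing a thread, filled with NS or compound dissolved in NS (vehicle NS). Blood shunted 15 min. The thread was weighed wet, then after 2 weeks in a desiccator weighed dry. n = 10, ANOVA.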

Rattus norvegicus [17] = test: Antithrombotic activity in Wistar rat assessed as dry thrombus weight at 5 umol/kg
Plasma = test: Thrombolytic activity in rabbit plasma assessed as euglobulin clot lysis time at 4.5 uM; assay type: functional, Oryctolagus cuniculus
How it was run: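 Rabbit plasma diluted 1:20 in water and precipitated at pH 5.7 with 0.25% acetic acid for 30 min at 4 °C. Centrifuged at 2000g for 15 min. […] Sample added and time to clot lysis recorded.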

Oryctolagus cuniculus = species on record: Oryctolagus cuniculus; test: Thrombolytic activity against rabbit fibrinogen assessed as fibrinogen lysis area at 4.5 uM
How it was run: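 Equal volumes of 0.3% rabbit fibrinogen and 0.95% agarose in 50 mM sodium barbiturate buffer (pH 7.8), coagulated with thrombin (100 IU/mL). After 30 min at 4 °C, 5 mm wells were punched and 30 µl of sample in NS added per well. Plates incubated and lysis area measured in mm². ANOVA.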

Rattus norvegicus [18] = test: Thrombolytic activity in Wistar rat assessed as reduction in thrombus weight at 10 umol/kg; assay type: functional
How it was run: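 Male Wistar rats (200–300 g) anesthetized with pentobarbital sodium (80.0 mg/kg, ip). A steel helix was left 15 min in 1.0 ml carotid artery blood, and the helix with thrombus was weighed. It was placed in a polyethylene tube filled with heparin sodium (50 IU/ml NS) inserted into the left jugular vein. Heparin was injected, then compound dissolved in NS. Read-out is reduction in thrombus weight.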

SMILES	inhibition (Aorta [1]) [%]	inhibition (Aorta [2]) [%]	inhibition (Aorta [3]) [%]	EC50 (PC-12 [4]) [µM]	EC50 (PC-12 [5]) [µM]	EC50 (PC-12 [6]) [µM]	Time [7] [h]	Time [8] [h]	Time [9] [h]	inhibition (INH) (Blood [10]) [%]	inhibition (INH) (Blood [11]) [%]	inhibition (INH) (Blood [12]) [%]	inhibition (INH) (Blood [13]) [%]	inhibition (INH) (Blood [14]) [%]	inhibition (INH) (Blood [15]) [%]	Activity (Rattus norvegicus [16]) [mg]	dry thrombus weight (Rattus norvegicus [17]) [mg]	Time (Plasma) [min]	Activity (Oryctolagus cuniculus) [mm2]	Activity (Rattus norvegicus [18]) [mg]
COC(=O)[C@@H](N)CC(=O)NCCOc1ccc(C2=[N+]([O-])C(C)(C)C(C)(C)N2O)cc1	76	29.2	99.1	39	47.8	55.6	–	–	–	–	–	–	–	–	–	–	–	–	–	–
CC1(C)N(O)C(c2ccc([N+](=O)[O-])cc2)=[N+]([O-])C1(C)C	71.3	–	98	–	–	–	> 200	> 200	> 200	–	–	–	–	–	–	–	–	–	–	–
CC1(C)N(O)C(CCl)=[N+]([O-])C1(C)C	7.7	1.6	25	–	–	–	2	18	2.5	–	–	–	–	–	–	–	–	–	–	–
CC1(C)N(O)C(c2cccnc2)=[N+]([O-])C1(C)C	16.6	1.7	48.6	–	–	–	15	30	18	–	–	–	–	–	–	–	–	–	–	–
CC1(C)N(O)C(c2ccc(OCCNC(=O)C[C@H](N)C(=O)O)cc2)=[N+]([O-])C1(C)C	72.8	26.7	97.5	42.3	48.6	58.2	–	–	–	–	–	–	–	–	–	–	–	–	–	–
CC1(C)N(O)C(C(=O)O)=[N+]([O-])C1(C)C	25	1.7	34.3	–	–	–	2	18	2.5	–	–	–	–	–	–	–	–	–	–	–
CC1(C)N(O)C(c2ccc(OCC(=O)N[C@@H](CCCCN)C(=O)O)cc2)=[N+]([O-])C1(C)C	74	28.7	98.9	90.6	30.1	99.1	–	–	–	–	–	–	–	–	–	–	–	–	–	–
CC(C)(C)OC(=O)N[C@@H](CCC(=O)NCCOc1ccc(C2=[N+]([O-])C(C)(C)C(C)(C)N2O)cc1)C(=O)O	72.4	26	96.9	42.7	49.9	59	–	–	–	–	–	–	–	–	–	–	–	–	–	–
CC1(C)N(O)C(c2ccc(OCC(=O)NCCCC[C@H](N)C(=O)O)cc2)=[N+]([O-])C1(C)C	72.3	25.4	98.6	90.6	29.9	98.8	–	–	–	–	–	–	–	–	–	–	–	–	–	–
CC1(C)N(O)C(c2ccc(OCCNC(=O)C[C@H](NC(=O)CNC(=O)[C@@H](N)CCCNC(=N)N)C(=O)N[C@@H](CO)C(=O)O)cc2)=[N+]([O-])C1(C)C (H-RGD(X1)S-OH)	71.3	24	95.9	92.9	32	102	–	–	–	50	39.43	16.11	51.59	34.33	21.52	25.01	4.08	–	–	–
CC(C)[C@H](NC(=O)[C@H](CC(=O)O)NC(=O)CNC(=O)[C@@H](N)CCCNC(=N)N)C(=O)O (H-RGDV-OH)	7.6	5.3	10.5	–	–	–	–	–	–	49.78	33.41	12.65	52.07	34.84	20.01	28.6	4.43	–	–	–
CC(C)[C@H](NC(=O)[C@H](CC(=O)O)NC(=O)CNC(=O)[C@@H](N)CCCNC(=N)NC(=O)COc1ccc(C2=[N+]([O-])C(C)(C)C(C)(C)N2O)cc1)C(=O)O (H-R(X2)GDV-OH)	72.8	26.2	96.6	93	32.8	102	–	–	–	50.2	39.6	16.38	50.26	32.8	19.88	26.11	4.18	–	–	–
CC1(C)N(O)C(c2ccccc2)=[N+]([O-])C1(C)C	62.7	9.8	81.9	–	–	–	> 200	> 200	> 200	–	–	–	–	–	–	–	–	–	–	–
N=C(N)NCCC[C@H](N)C(=O)NCC(=O)N[C@@H](CC(=O)O)C(=O)N[C@@H](CO)C(=O)O	4.3	2.9	8.9	–	–	–	–	–	–	51.5	39.62	16.6	53.69	36.47	22.03	27.9	4.22	–	–	–
C[C@H](NC(=O)[C@@H]1CCCN1)C(=O)N[C@@H](CCCCN)C(=O)O (H-Pro-Ala-Lys-OH)	6.1	4.5	9.5	–	–	–	–	–	–	–	–	–	–	–	–	–	–	101.6	214	24.11
CC1(C)N(O)C(c2ccc(O)cc2)=[N+]([O-])C1(C)C	73.1	26.1	99.2	40	49.1	56.9	> 200	> 200	> 200	49.28	50.39	49.01	54	52.45	53.04	38.9	6.8	–	–	–
CC1(C)N(O)C(c2ccc(OCCNC(=O)CC[C@H](N)C(=O)N[C@@H](CS)C(=O)NCC(=O)O)cc2)=[N+]([O-])C1(C)C	–	–	–	37.8	47	54.9	–	–	–	–	–	–	–	–	–	–	–	–	–	–
CC1(C)N(O)C(c2ccco2)=[N+]([O-])C1(C)C	20.2	1.6	44.4	–	–	–	15	30	18	–	–	–	–	–	–	–	–	–	–	–
CC(C)(C)OC(=O)N[C@@H](CCCCNC(=O)COc1ccc(C2=[N+]([O-])C(C)(C)C(C)(C)N2O)cc1)C(=O)O	72.7	28	97.9	89.9	29.3	97.7	–	–	–	–	–	–	–	–	–	–	–	–	–	–
N[C@@H](CCC(=O)O)C(=O)N[C@@H](CS)C(=O)NCC(=O)O (H-Glu-Cys-Gly-OH)	5.2	3.2	9.2	–	–	–	–	–	–	–	–	–	–	–	–	–	–	–	–	–
CC1(C)N(O)C(c2ccc(OCCNC(=O)CC[C@H](N)C(=O)O)cc2)=[N+]([O-])C1(C)C	72.4	26.2	97.1	41.8	49.6	58.1	–	–	–	–	–	–	–	–	–	–	–	–	–	–
CC(C)(C)OC(=O)N[C@@H](CCCNC(=N)NC(=O)COc1ccc(C2=[N+]([O-])C(C)(C)C(C)(C)N2O)cc1)C(=O)O	71.2	24.1	95	93	32.4	102	–	–	–	–	–	–	–	–	–	–	–	–	–	–
CC1(C)N(O)C(c2ccc(OCCNC(=O)CC[C@H](N)C(=O)N[C@H](CS)C(=O)NCC(=O)O)cc2)=[N+]([O-])C1(C)C	72.2	25.9	97.3	–	–	–	–	–	–	–	–	–	–	–	–	–	–	–	–	–
CC1(C)N(O)C=[N+]([O-])C1(C)C	8.6	1.7	31.2	–	–	–	2	18	2.5	–	–	–	–	–	–	–	–	–	–	–
CC1(C)N(O)C(c2ccc(OCC(=O)N[C@@H](CCCNC(=N)N)C(=O)O)cc2)=[N+]([O-])C1(C)C	10.7	7.8	15.9	92.9	32.1	101	–	–	–	–	–	–	–	–	–	–	–	–	–	–
